Our source for the Activity values is ChEMBL document CHEMBL4257441, “Protection effect of intracellular melanin from Lachnum YM156 and Haikunshenxi capsule combination on adenine-induced chronic renal failure in mice” (Medchemcomm, 2017).

Assay [1] concerns Mus musculus. The assay is described as follows: Protective effect against adenine-induced chronic renal failure in Kunming mouse assessed as nephridial TNF-alpha levels at 200 mg/kg, ig qd administered for 4 successive weeks (reference value: 250.15 +/- 8.10 pg/ml). The format is functional.
Assay [2] has as its system Mus musculus. The assay is described as follows: Protective effect against adenine-induced chronic renal failure in Kunming mouse assessed as nephridial MDA levels at 100 mg/kg, ig qd administered for 4 successive weeks by thiobarbituric acid method (reference value: 5.05 +/- 0.15 nmol/ml). The class given is functional.
The subject of assay [3] is Mus musculus. The assay is described as follows: Protective effect against adenine-induced chronic renal failure in Kunming mouse assessed as nephridial IL-6 levels at 200 mg/kg, ig qd administered for 4 successive weeks (reference value: 20.85 +/- 0.11 pg/ml). The format is functional.
Assay [4] deals with Mus musculus. Put plainly: Protective effect against adenine-induced chronic renal failure in ig dosed Kunming mouse assessed as reduction in kidney index administered as qd for 4 successive weeks measured 24 hrs post last dose.
In assay [5] the test system is Mus musculus. The assay is described as follows: Protective effect against adenine-induced chronic renal failure in Kunming mouse assessed as weight growth rate at 100 mg/kg, ig qd administered for 4 successive weeks with haikunshenxi capsule measured 24 hrs post last dose (reference value: 32.42 +/- 1.43%). The format is functional. The essentials:
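Male Kunming mice (20 ± 5 g) kept on a 12 h light/dark cycle at 18–20 °C on a standard diet. CRF induced by chronic dietary adenine. Test material given orally at 100 or 200 mg kg–1, alone or with Haikunshenxi capsule, alongside normal, model and capsule-only groups; ten mice per group. Weight growth rate recorded in %, kidney index in mg g–1.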

The subject of assay [6] is Mus musculus. Put plainly: Protective effect against adenine-induced chronic renal failure in Kunming mouse assessed as nephridial IL-1beta levels at 200 mg/kg, ig qd administered for 4 successive weeks (reference value: 18.34 +/- 0.25 pg/ml). The format is functional.
Assay [7] has as its system Mus musculus. The assay is described as follows: Protective effect against adenine-induced chronic renal failure in ig dosed Kunming mouse assessed as decrease in nephridial TNF-alpha levels administered as qd for 4 successive weeks with haikunshenxi capsule. The format is functional, organism-based. The essentials:
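CRF model made by chronic dietary adenine in male Kunming mice (20 ± 5 g); oral dosing at 100 or 200 mg kg–1, alone or with Haikunshenxi capsule; ten mice per group. Kidney tissue TNF-α, IL-1β and IL-6 measured as pg per mg protein, and iNOS activity as U mg–1 protein.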

For assay [8], the system named is Mus musculus. Put plainly: Protective effect against adenine-induced chronic renal failure in Kunming mouse assessed as reduction in renal tubular atrophy at 200 mg/kg, ig qd administered for 4 successive weeks with haikunshenxi capsule by haematoxylin and eosin dye-based optical microscopic method. The class given is functional, organism-based. In outline:
(§1)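 Kidneys were taken from male Kunming mice given an adenine diet plus oral melanin (100 or 200 mg kg–1), with or without Haikunshenxi capsule, ten per group. Histological sections were examined at 400× for glomeruli, tubules, adenine crystals, tubular atrophy and interstitial fibrosis.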

The subject of assay [9] is Mus musculus. The assay is described as follows: Protective effect against adenine-induced chronic renal failure in Kunming mouse assessed as nephridial GSH-PX levels at 100 mg/kg, ig qd administered for 4 successive weeks with haikunshenxi capsule by colorimetric method (reference value: 688.45 +/- 12.67 U/L). The class given is functional.
Assay [10] deals with Mus musculus. Put plainly: Protective effect against adenine-induced chronic renal failure in Kunming mouse assessed as kidney index at 200 mg/kg, ig qd administered for 4 successive weeks with haikunshenxi capsule measured 24 hrs post last dose (reference value: 1.94 +/- 0.03 mg/g). The class given is functional. The essentials:
(§2)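 Male Kunming mice (20 ± 5 g) were housed on a 12 h light/dark cycle at 18–20 °C. Chronic renal failure was induced by long-term dietary adenine. The melanin was given orally at 100 or 200 mg kg–1, alone or with Haikunshenxi capsule as positive drug, with ten mice per group. Weight growth rate (%) and kidney index (mg g–1) were recorded.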

Assay [11] relates to Mus musculus. Put plainly: Protective effect against adenine-induced chronic renal failure in Kunming mouse assessed as kidney index at 100 mg/kg, ig qd administered for 4 successive weeks with haikunshenxi capsule measured 24 hrs post last dose (reference value: 1.94 +/- 0.03 mg/g). The format is functional. The essentials: as §2
The test system of assay [12] is Mus musculus. Put plainly: Protective effect against adenine-induced chronic renal failure in Kunming mouse assessed as reduction in interstitial fibrosis in kidney at 200 mg/kg, ig qd administered for 4 successive weeks by haematoxylin and eosin dye-based optical microscopic method. The format is functional, organism-based. In outline: as §1
Assay [13] relates to Mus musculus. Put plainly: Protective effect against adenine-induced chronic renal failure in ig dosed Kunming mouse assessed as increase in nephridial SOD levels administered as qd for 4 successive weeks by hydroxylamine method. The format is functional, organism-based. The essentials: (§3)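 Male Kunming mice (20 ± 5 g) given dietary adenine to induce CRF, then dosed orally at 100 or 200 mg kg–1, with or without Haikunshenxi capsule; n = 10 per group. Kidney homogenate assayed for SOD and CAT (U mg–1 protein), GSH-Px (U L–1), GSH (mg g–1 protein) and MDA (nmol mL–1).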

Assay [14] has as its system Mus musculus. The assay is described as follows: Protective effect against adenine-induced chronic renal failure in Kunming mouse assessed as reduction in interstitial fibrosis at 200 mg/kg, ig qd administered for 4 successive weeks with haikunshenxi capsule by haematoxylin and eosin dye-based optical microscopic method. The format is functional, organism-based. The essentials: as §1

Assay [15] relates to Mus musculus. The assay is described as follows: Protective effect against adenine-induced chronic renal failure in ig dosed Kunming mouse assessed as increase in nephridial GSH levels administered as qd for 4 successive weeks with haikunshenxi capsule by colorimetric method. The class given is functional, organism-based. In outline: as §3
Assay [16] deals with Mus musculus. Put plainly: Protective effect against adenine-induced chronic renal failure in Kunming mouse assessed as nephridial GSH-PX levels at 200 mg/kg, ig qd administered for 4 successive weeks by colorimetric method (reference value: 688.45 +/- 12.67 U/L). The format is functional.
Assay [17] deals with Mus musculus. Put plainly: Protective effect against adenine-induced chronic renal failure in Kunming mouse assessed as nephridial GSH-PX levels at 200 mg/kg, ig qd administered for 4 successive weeks with haikunshenxi capsule by colorimetric method (reference value: 688.45 +/- 12.67 U/L). The format is functional.
The test system of assay [18] is Mus musculus. Put plainly: Protective effect against adenine-induced chronic renal failure in Kunming mouse assessed as appearance of complete kidney tubules at 100 mg/kg, ig qd administered for 4 successive weeks by haematoxylin and eosin dye-based optical microscopic method. The class given is functional, organism-based. In outline:
as §1

Assay [19] relates to Mus musculus. The assay is described as follows: Protective effect against adenine-induced chronic renal failure in ig dosed Kunming mouse assessed as increase in total protein levels in serum administered as qd for 4 successive weeks by coomassie brilliant blue method. The format is functional, organism-based. In outline: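 Adenine-fed CRF model in male Kunming mice (20 ± 5 g) housed at 18–20 °C on a 12 h light/dark cycle. Oral dosing at 100 or 200 mg kg–1, with or without Haikunshenxi capsule; ten mice per group. Serum creatinine, BUN, total protein and albumin measured, each group compared with the model group.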

In assay [20] the test system is Mus musculus. Put plainly: Protective effect against adenine-induced chronic renal failure in Kunming mouse assessed as appearance of complete glomeruli in kidney at 100 mg/kg, ig qd administered for 4 successive weeks by haematoxylin and eosin dye-based optical microscopic method. The class given is functional, organism-based. The essentials:
as §1

The test system of assay [21] is Mus musculus. Put plainly: Protective effect against adenine-induced chronic renal failure in Kunming mouse assessed as nephridial IL-1beta levels at 200 mg/kg, ig qd administered for 4 successive weeks with haikunshenxi capsule (reference value: 18.34 +/- 0.25 pg/ml). The class given is functional.
In assay [22] the test system is Mus musculus. Put plainly: Protective effect against adenine-induced chronic renal failure in Kunming mouse assessed as nephridial GSH levels at 200 mg/kg, ig qd administered for 4 successive weeks with haikunshenxi capsule by colorimetric method (reference value: 3.05 +/- 0.11 mg/g). The format is functional.

Active and inactive are the calls of the source. The calls are words filed in the database; no cut-off is given here.

With `Cc1c(=O)c(=O)c2c3c[nH]c4c(C)c(=O)c(=O)c(c5c[nH]c1c52)c43`, the Activity is 168.32 pg/mL in [1]; 3.95 nmol/mL in assay [2]; 14.16 pg/mL in assay [3]; “Dose-dependent effect” in [4]; 54.34% in [5]; 16.03 pg/mL in assay [6]. The Activity result was “Dose-dependent effect” in assay [7]; 850.44 U/L in assay [9]; 1.13 mg/g in assay [10]; 1.18 mg/g in assay [11]; “Dose-dependent effect” in assay [13]; “Dose-dependent effect” in assay [15]. Also, the Activity is 790.43 U/L in assay [16]; 878.91 U/L in assay [17]; “Dose-dependent effect” in assay [19]; 13.81 pg/mL in [21]; 5.38 mg/g in [22]. In addition, the result in [8], in assay [12], in assay [14], in [18] and in assay [20] was Active.
